From ChEMBL document CHEMBL1127424, “7-azetidinylquinolones as antibacterial agents. 2. Synthesis and biological activity of 7-(2,3-disubstituted-1-azetidinyl)-4-oxoquinoline- and -1,8-naphthyridine-3-carboxylic acids. Properties and structure-activity relationships of quinolones with an azetidine moiety” (J Med Chem, 1994)
Values after ≈ are worked out from the molar mass of the structure shown. Values joined by “and” are separate entries in the source; they are usually repeats but may differ in a detail not shown here. Identical values can stand only once.

Columns and labels:
[1] = HPLC capacity factor (k'); type: ADME
Summary of the method: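 Ion-pair reversed-phase HPLC on ODS-2 (10 μm) at 45 °C. Mobile phase: 10 mM sodium heptanesulfonate plus 50 mM KH2PO4 (pH 3.5)–methanol 45:55, 1 mL/min. Samples at 100 μg/mL in DMF, injected in duplicate, UV 280 nm. k' = (tR − t0)/t0.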

[2] = Measured ionization constant (pKa); type: physicochemical; conditions: read-out: pKa1
Summary of the method: (§1)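 Spectrophotometric titration at 20 ± 1 °C, 0.1 M ionic strength, pH varied with H2SO4 or NaOH made up in the compound stock. Absorbance followed at compound-specific wavelengths chosen from 200–400 nm scans. pKa1 and pKa2 taken as the inflection points of the two-step absorbance vs pH curve.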

[3] = Dissociation constant (pKa); type: physicochemical; conditions: read-out: pKa2; summary of the method: as §1
[4] = test system: Enterobacter cloacae; assay: In vitro minimum inhibitory concentration for Enterobacter cloacae ATCC 23355; type: functional
[5] = test system: Escherichia coli; assay: In vitro minimum inhibitory concentration for Escherichia coli ATCC 10799; type: functional
Summary of the method: (§2)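 Serial 2-fold agar dilution in Mueller Hinton medium, run alongside a reference quinolone. Inoculum adjusted to 10⁸ cfu/mL; compound range 0.007–16 μg/mL.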

[6] = test system: Staphylococcus epidermidis; assay: In vitro minimum inhibitory concentration for Staphylococcus epidermidis ATCC 155-1; type: functional; summary of the method: as §2
[7] = test system: Mus musculus; assay: Evaluation of efficacy on systemic infections Escherichia coli HM-42, after oral administration in mice; type: functional
Summary of the method: (§3)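 Single oral dose given immediately after infection, one of four doses per group, chosen from in vitro activity. Survival scored after one week. ED50 (total mg/kg protecting 50%) interpolated from survival rates.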

[8] = test system: Enterococcus faecalis; assay: In vitro minimum inhibitory concentration for Streptococcus faecalis ATCC 10541; type: functional; summary of the method: as §2
[9] = test system: Bacillus subtilis; assay: In vitro minimum inhibitory concentration for Bacillus subtilis ATCC 6633; type: functional; summary of the method: as §2
[10] = test system: Bacillus cereus; assay: In vitro minimum inhibitory concentration for Bacillus cereus ATCC 11778; type: functional; summary of the method: as §2
[11] = test system: Klebsiella pneumoniae; assay: In vitro minimum inhibitory concentration to inhibit Klebsiella pneumoniae ATCC 10031; type: functional; summary of the method: as §2
[12] = test system: Staphylococcus aureus; assay: In vitro minimum inhibitory concentration for Staphylococcus aureus ATCC 25178; type: functional; summary of the method: as §2
[13] = test system: Proteus vulgaris; assay: In vitro minimum inhibitory concentration for Proteus vulgaris ATCC 8427; type: functional; summary of the method: as §2
[14] = test system: Mus musculus; assay: Evaluation of efficacy on systemic infections Staphylococcus aureus HS-93, after oral administration in mice; type: functional; summary of the method: as §3
[15] = test system: Morganella morganii; assay: In vitro minimum inhibitory concentration for Morganella morganii ATCC 8019; type: functional; summary of the method: as §2
[16] = Solubility (buffer pH 7.4); type: physicochemical; conditions: read-out: S
Summary of the method: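 Excess solid shaken in 0.05 M phosphate buffer pH 7.4 for 24 h at 25 °C. Suspension filtered through 0.22 μm, discarding the first portion. Filtrate diluted in 0.1 N HCl or 0.1 N NaOH and read by UV at the compound's absorbance maximum.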

[17] = AUC (0-4 hr) ug/ml/h; type: ADME, cell-free; parameters: time < 4 hr; concentration or dose not given beside the values; conditions: plasma
Summary of the method: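 Mice dosed once orally at 50 mg/kg; blood taken from groups of six mice at 0.5, 1, 2 and 4 h. Serum drug assayed by disk agar diffusion bioassay (Bacillus subtilis ATCC 6633 on Seed Agar, 37 °C, 18 h), giving total activity.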

[18] = test system: Pseudomonas aeruginosa; assay: In vitro minimum inhibitory concentration for Pseudomonas aeruginosa ATCC 10145; type: functional; summary of the method: as §2
[19] = test system: Mus musculus; assay: Evaluation of efficacy on systemic infections Pseudomonas aeruginosa HS-116, after oral administration in mice; type: functional; summary of the method: as §3
[20] = Measured inonisation constant (pKa); type: physicochemical; conditions: read-out: pKa2; summary of the method: as §1

SMILES	Log k' [1]	pKa [2]	pKa [3]	MIC [4] [µg/mL]	MIC [5] [µg/mL]	MIC [6] [µg/mL]	ED50 [7] [mg/kg]	MIC [8] [µg/mL]	MIC [9] [µg/mL]	MIC [10] [µg/mL]	MIC [11] [µg/mL]	MIC [12] [µg/mL]	MIC [13] [µg/mL]	ED50 [14] [mg/kg]	MIC [15] [µg/mL]	solubility [16] [µg/mL]	AUC [17] [ng·h/mL]	MIC [18] [µg/mL]	ED50 [19] [mg/kg]	pKa [20]
CC1(N)CN(c2c(F)cc3c(=O)c(C(=O)O)cn(C4CC4)c3c2F)C1	-0.0177 and 0.0094	6.23	8.33																	
CN[C@H]1CN(c2cc3c(cc2F)c(=O)c(C(=O)O)cn3C2CC2)[C@@H]1C	0.179	6.5	8.6	0.03 (≈ 0.0869 µM)	0.06 (≈ 0.174 µM)	0.06 (≈ 0.174 µM)	2	0.25 (≈ 0.724 µM)	0.03 (≈ 0.0869 µM)	0.12 (≈ 0.347 µM)	0.03 (≈ 0.0869 µM)	0.12 (≈ 0.347 µM)	0.12 (≈ 0.347 µM)	23.3	0.06 (≈ 0.174 µM)	9.2 (≈ 26.6 µM)	10300	0.5 (≈ 1.45 µM)	80.4	
CC1(N)CN(c2nc3c(cc2F)c(=O)c(C(=O)O)cn3C2CC2)C1	-0.1606	6.38	8.21													13.9 (≈ 41.8 µM)				
NC1CN(c2c(F)cc3c(=O)c(C(=O)O)cn(C4CC4)c3c2F)C1	-0.0438	6.12	8.2													1.8 (≈ 5.37 µM)				
C[C@H]1[C@H](N)CN1c1nc2c(cc1F)c(=O)c(C(=O)O)cn2C1CC1	-0.0304	6.26	8.31	0.03 (≈ 0.0903 µM)	0.03 (≈ 0.0903 µM)	0.12 (≈ 0.361 µM)	3.5	0.25 (≈ 0.752 µM)	0.03 (≈ 0.0903 µM)	0.06 (≈ 0.181 µM)	0.03 (≈ 0.0903 µM)	0.12 (≈ 0.361 µM)	0.06 (≈ 0.181 µM)	13.8	0.03 (≈ 0.0903 µM)	20.3 (≈ 61.1 µM)	27200	0.5 (≈ 1.5 µM)	95.4	
CN(C)C1(C)CN(c2cc3c(cc2F)c(=O)c(C(=O)O)cn3C2CC2)C1	0.5153	6.47	7.9																	
C[C@@H]1[C@@H](N(C)C)CN1c1cc2c(cc1F)c(=O)c(C(=O)O)cn2C1CC1	0.668	6.29	7.9	0.5 (≈ 1.39 µM)	0.5 (≈ 1.39 µM)	0.12 (≈ 0.334 µM)	4.5	4 (≈ 11.1 µM)	0.06 (≈ 0.167 µM)	0.5 (≈ 1.39 µM)	0.06 (≈ 0.167 µM)	0.25 (≈ 0.696 µM)	0.5 (≈ 1.39 µM)	62.1	0.5 (≈ 1.39 µM)	96.3 (≈ 268 µM)	12100	4 (≈ 11.1 µM)	135	
CNC1CN(c2cc3c(cc2F)c(=O)c(C(=O)O)cn3C2CC2)C1	0.0215	6.54	8.56																	
CN[C@H]1CN(c2c(F)cc3c(=O)c(C(=O)O)cn(C4CC4)c3c2F)[C@@H]1C	0.292	6.13	8.5	0.03 (≈ 0.0826 µM)	0.06 (≈ 0.165 µM)	0.06 (≈ 0.165 µM)	2.3	0.5 (≈ 1.38 µM)	0.03 (≈ 0.0826 µM)	0.06 (≈ 0.165 µM)	0.03 (≈ 0.0826 µM)	0.06 (≈ 0.165 µM)	0.12 (≈ 0.33 µM)	11.2	0.06 (≈ 0.165 µM)	13.1 (≈ 36.1 µM)	20800	0.5 (≈ 1.38 µM)	70.5	
C[C@H]1[C@H](N)CN1c1c(F)cc2c(=O)c(C(=O)O)cn(C3CC3)c2c1Cl	0.1361	6.04	8.47	0.03 (≈ 0.082 µM)	0.007 (≈ 0.0191 µM)	0.03 (≈ 0.082 µM)	2.8	0.06 (≈ 0.164 µM)	0.03 (≈ 0.082 µM)	0.03 (≈ 0.082 µM)	0.007 (≈ 0.0191 µM)	0.03 (≈ 0.082 µM)	0.03 (≈ 0.082 µM)	9.6	0.03 (≈ 0.082 µM)	12 (≈ 32.8 µM)	5200	0.12 (≈ 0.328 µM)	38	
CCNC1CN(c2cc3c(cc2F)c(=O)c(C(=O)O)cn3C2CC2)C1		6.48																		8.62
CN(C)C1CN(c2c(F)cc3c(=O)c(C(=O)O)cn(C4CC4)c3c2F)C1	0.584	6	8.14													58 (≈ 160 µM)				
C[C@H]1[C@H](N)CN1c1c(F)c(N)c2c(=O)c(C(=O)O)cn(C3CC3)c2c1F	0.0828	6.65		0.015 (≈ 0.0412 µM)	0.03 (≈ 0.0823 µM)	0.015 (≈ 0.0412 µM)	4.2	0.06 (≈ 0.165 µM)	0.015 (≈ 0.0412 µM)	0.015 (≈ 0.0412 µM)	0.015 (≈ 0.0412 µM)	0.015 (≈ 0.0412 µM)	0.06 (≈ 0.165 µM)	8.7	0.015 (≈ 0.0412 µM)	37.7 (≈ 103 µM)	12300	0.25 (≈ 0.686 µM)	102	
